# According to ChEMBL document CHEMBL1128218, “New alpha-thiol dipeptide dual inhibitors of angiotensin-I converting enzyme and neutral endopeptidase EC 3.4.24.11” (J Med Chem, 1995):
# Tests used:
# [1] = biological target: T1, Neprilysin (Rattus norvegicus, UniProt P07861); test: Evaluation of in vitro inhibitory activity against Neutral endopeptidase
# T1 sequence (P07861 whole entry): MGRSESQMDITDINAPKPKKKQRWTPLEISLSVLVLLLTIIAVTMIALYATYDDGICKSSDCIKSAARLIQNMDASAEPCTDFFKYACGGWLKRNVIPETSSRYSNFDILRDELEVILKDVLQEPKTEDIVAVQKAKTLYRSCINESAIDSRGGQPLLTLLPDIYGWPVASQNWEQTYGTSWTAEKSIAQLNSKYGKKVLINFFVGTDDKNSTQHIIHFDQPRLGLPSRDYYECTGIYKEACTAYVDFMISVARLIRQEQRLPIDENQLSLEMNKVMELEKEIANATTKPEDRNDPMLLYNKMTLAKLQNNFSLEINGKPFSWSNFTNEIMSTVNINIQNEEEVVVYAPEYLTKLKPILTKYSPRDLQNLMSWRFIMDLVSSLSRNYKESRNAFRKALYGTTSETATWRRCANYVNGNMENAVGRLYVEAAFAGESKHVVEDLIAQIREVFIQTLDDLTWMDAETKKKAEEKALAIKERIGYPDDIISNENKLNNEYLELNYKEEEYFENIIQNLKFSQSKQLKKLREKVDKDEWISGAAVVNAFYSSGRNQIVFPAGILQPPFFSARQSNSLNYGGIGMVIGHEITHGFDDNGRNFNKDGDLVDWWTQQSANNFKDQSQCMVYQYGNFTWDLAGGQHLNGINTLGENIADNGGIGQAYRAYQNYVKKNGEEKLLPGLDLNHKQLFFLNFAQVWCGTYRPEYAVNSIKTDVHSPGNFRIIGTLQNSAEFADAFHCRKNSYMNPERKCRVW
# Procedure, shortened: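 Rat kidney cortex membrane homogenate (4.2 μg protein) preincubated 10 min at 25 °C with increasing inhibitor concentrations. Then 500 μM GAAP (final) in 50 mM Tris pH 7.4 with leucine aminopeptidase M, 25 min at 25 °C. Done in duplicate; IC50 from curves of seven points near the IC50.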
# [2] = biological target: T2, Angiotensin-converting enzyme (Oryctolagus cuniculus, UniProt P12822); test: Evaluation of in vitro inhibitory activity against Angiotensin I converting enzyme
# T2 sequence (P12822 whole entry): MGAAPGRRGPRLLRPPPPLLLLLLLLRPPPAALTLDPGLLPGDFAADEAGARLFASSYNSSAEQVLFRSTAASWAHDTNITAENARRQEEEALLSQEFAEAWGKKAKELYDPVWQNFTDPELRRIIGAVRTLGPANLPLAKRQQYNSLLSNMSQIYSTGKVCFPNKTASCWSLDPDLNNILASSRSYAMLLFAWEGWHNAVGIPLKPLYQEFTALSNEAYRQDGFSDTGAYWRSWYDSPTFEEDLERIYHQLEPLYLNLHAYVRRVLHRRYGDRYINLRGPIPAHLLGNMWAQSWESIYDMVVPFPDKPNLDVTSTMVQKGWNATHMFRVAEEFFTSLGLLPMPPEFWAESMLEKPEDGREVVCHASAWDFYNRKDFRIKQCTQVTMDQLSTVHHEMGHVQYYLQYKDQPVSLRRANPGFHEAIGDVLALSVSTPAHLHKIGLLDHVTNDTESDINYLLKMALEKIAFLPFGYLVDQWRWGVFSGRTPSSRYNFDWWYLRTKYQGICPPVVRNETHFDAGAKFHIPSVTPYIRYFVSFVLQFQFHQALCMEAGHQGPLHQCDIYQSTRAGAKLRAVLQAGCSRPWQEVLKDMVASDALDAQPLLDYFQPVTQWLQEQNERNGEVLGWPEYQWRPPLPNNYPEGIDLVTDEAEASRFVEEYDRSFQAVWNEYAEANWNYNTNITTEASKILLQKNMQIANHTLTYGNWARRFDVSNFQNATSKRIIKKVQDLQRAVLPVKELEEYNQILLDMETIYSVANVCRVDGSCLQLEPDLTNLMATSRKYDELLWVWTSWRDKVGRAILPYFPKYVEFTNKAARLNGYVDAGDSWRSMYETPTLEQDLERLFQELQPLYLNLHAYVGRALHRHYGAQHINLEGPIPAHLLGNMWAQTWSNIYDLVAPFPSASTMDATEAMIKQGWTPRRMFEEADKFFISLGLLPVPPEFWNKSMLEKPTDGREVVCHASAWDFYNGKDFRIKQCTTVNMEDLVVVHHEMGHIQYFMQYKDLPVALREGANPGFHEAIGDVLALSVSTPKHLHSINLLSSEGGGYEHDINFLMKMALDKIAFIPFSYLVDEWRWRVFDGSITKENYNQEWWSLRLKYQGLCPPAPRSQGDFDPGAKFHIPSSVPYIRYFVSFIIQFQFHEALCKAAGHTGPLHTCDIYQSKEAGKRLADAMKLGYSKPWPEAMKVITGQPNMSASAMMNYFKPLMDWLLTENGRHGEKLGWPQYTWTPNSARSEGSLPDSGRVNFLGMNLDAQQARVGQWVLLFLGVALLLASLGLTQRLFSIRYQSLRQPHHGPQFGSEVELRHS
# Procedure, shortened: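 Rabbit lung ACE in 300 mM NaCl, 100 mM KH2PO4 (pH 8.3). Enzyme and drug mixed, then hippurylhistidylleucine (2 mg/mL stock) added and incubated 75 min at room temperature. Stopped with 1 N NaOH, o-phthalaldehyde added for 10 min at 25 °C, acidified with HCl, OD read at 360 nm.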
# [3] = biological target: T3, Angiotensin-converting enzyme (Rattus norvegicus) (UniProt P47820); test: Evaluation of plasma inhibition of Angiotensin I converting enzyme activity in conscious rat 4 hours after peroral administration at a dose of 12.3 mg/kg; type: functional, organism-based; parameters: dose 12.3 mg/kg
# T3 sequence (whole entry): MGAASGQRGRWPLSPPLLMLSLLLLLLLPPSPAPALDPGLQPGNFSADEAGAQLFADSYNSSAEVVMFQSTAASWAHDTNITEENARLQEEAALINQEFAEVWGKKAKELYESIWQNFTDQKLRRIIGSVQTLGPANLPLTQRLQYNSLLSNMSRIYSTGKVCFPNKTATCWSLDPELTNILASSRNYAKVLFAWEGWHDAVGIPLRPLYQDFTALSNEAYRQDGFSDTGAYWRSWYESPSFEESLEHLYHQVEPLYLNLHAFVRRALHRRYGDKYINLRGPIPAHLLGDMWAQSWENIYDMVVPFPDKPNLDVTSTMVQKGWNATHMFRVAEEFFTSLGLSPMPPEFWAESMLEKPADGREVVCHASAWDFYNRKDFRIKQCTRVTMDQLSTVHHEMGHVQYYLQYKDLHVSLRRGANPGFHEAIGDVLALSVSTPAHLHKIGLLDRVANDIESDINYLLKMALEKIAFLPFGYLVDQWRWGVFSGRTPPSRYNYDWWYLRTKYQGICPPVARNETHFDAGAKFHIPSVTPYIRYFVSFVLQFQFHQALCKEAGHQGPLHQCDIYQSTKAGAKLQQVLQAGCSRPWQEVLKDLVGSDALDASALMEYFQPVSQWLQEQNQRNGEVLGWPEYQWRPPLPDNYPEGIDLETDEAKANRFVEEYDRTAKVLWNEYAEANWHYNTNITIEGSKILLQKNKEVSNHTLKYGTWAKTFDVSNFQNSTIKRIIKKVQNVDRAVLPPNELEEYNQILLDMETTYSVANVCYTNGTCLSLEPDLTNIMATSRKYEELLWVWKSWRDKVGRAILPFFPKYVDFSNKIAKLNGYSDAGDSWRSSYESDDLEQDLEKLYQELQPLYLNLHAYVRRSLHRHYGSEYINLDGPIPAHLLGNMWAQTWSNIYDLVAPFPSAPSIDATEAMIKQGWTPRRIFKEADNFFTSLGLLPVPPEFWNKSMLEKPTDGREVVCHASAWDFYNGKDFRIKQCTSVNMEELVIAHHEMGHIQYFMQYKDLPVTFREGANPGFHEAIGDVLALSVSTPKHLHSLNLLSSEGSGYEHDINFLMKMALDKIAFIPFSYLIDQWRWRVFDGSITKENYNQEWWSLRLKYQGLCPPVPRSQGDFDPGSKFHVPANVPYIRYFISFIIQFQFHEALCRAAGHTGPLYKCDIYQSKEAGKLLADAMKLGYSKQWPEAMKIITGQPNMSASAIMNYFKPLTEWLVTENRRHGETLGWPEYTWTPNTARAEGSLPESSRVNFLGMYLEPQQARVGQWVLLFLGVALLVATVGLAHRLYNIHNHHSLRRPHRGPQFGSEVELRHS
# Procedure, shortened: (§1)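 Male conscious normotensive Sprague-Dawley rats (275-390 g) fitted the day before with femoral arterial and venous catheters under methohexital anesthesia. Three angiotensin-I challenges (300 ng/kg iv) given as baseline. Compound given iv, ia or po (12.3 mg/kg po dose in 3% cornstarch at 1 mg/mL), then AI challenges repeated at set times. Pressor response compared with the mean baseline response and expressed as % inhibition.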
# [4] = biological target: T3, Angiotensin-converting enzyme (Rattus norvegicus); test: Evaluation of plasma inhibition of Angiotensin I converting enzyme activity in conscious rat 6 hours after peroral administration at a dose of 12.3 mg/kg; type: functional, organism-based; parameters: dose 12.3 mg/kg; procedure, shortened: as §1
# [5] = biological target: T3, Angiotensin-converting enzyme (Rattus norvegicus); test: Evaluation of plasma inhibition of Angiotensin I converting enzyme activity in conscious rat 2 hours after peroral administration at a dose of 12.3 mg/kg; type: functional, organism-based; parameters: dose 12.3 mg/kg; procedure, shortened: as §1
# [6] = biological target: T3, Angiotensin-converting enzyme (Rattus norvegicus); test: Evaluation of plasma inhibition of Angiotensin I converting enzyme activity in conscious rat 1 hour after peroral administration at a dose of 12.3 mg/kg; type: functional, organism-based; parameters: dose 12.3 mg/kg; procedure, shortened: as §1
# [7] = biological target: T3, Angiotensin-converting enzyme (Rattus norvegicus); test: Evaluation of plasma inhibition of Angiotensin I converting enzyme activity in conscious rat 1 hour after intravenous administration at a dose of 10 mg/kg; type: functional, organism-based; parameters: dose 10 mg/kg; procedure, shortened: as §1
# [8] = biological target: T3, Angiotensin-converting enzyme (Rattus norvegicus); test: Evaluation of plasma inhibition of Angiotensin I converting enzyme activity in conscious rat 2 hours after intravenous administration at a dose of 10 mg/kg; type: functional, organism-based; parameters: dose 10 mg/kg; procedure, shortened: as §1
# [9] = biological target: T3, Angiotensin-converting enzyme (Rattus norvegicus); test: Evaluation of plasma inhibition of Angiotensin I converting enzyme activity in conscious rat 2 hours after ia administration at a dose of 10 mg/kg; type: functional, organism-based; parameters: dose 10 mg/kg; procedure, shortened: as §1
# [10] = biological target: T3, Angiotensin-converting enzyme (Rattus norvegicus); test: Evaluation of plasma inhibition of Angiotensin I converting enzyme activity in conscious rat 4 hours after ia administration at a dose of 10 mg/kg; type: functional, organism-based; parameters: dose 10 mg/kg; procedure, shortened: as §1
# [11] = biological target: T3, Angiotensin-converting enzyme (Rattus norvegicus); test: Evaluation of plasma inhibition of Angiotensin I converting enzyme activity in conscious rat 1 hour after ia administration at a dose of 10 mg/kg; type: functional, organism-based; parameters: dose 10 mg/kg; procedure, shortened: as §1
# [12] = biological target: T3, Angiotensin-converting enzyme (Rattus norvegicus); test: Evaluation of plasma inhibition of Angiotensin I converting enzyme activity in conscious rat 6 hours after ia administration at a dose of 10 mg/kg; type: functional, organism-based; parameters: dose 10 mg/kg; procedure, shortened: as §1
# [13] = biological target: T3, Angiotensin-converting enzyme (Rattus norvegicus); test: Evaluation of plasma inhibition of Angiotensin I converting enzyme activity in conscious rat 6 hour after oral administration at a dose of 10 mg/kg; type: functional, organism-based; parameters: dose 10 mg/kg; procedure, shortened: as §1
# [14] = biological target: T3, Angiotensin-converting enzyme (Rattus norvegicus); details: Plasma; 10 mg/kg
# [15] = biological target: T3, Angiotensin-converting enzyme (Rattus norvegicus); test: Evaluation of plasma inhibition of Angiotensin I converting enzyme activity in conscious rat 2 hour after oral administration at a dose of 10 mg/kg; type: functional, organism-based; parameters: dose 10 mg/kg
# [16] = biological target: T3, Angiotensin-converting enzyme (Rattus norvegicus); test: Evaluation of plasma inhibition of Angiotensin I converting enzyme activity in conscious rat 1 hour after oral administration at a dose of 10 mg/kg; type: functional, organism-based; parameters: dose 10 mg/kg
structure (smiles),measurement,setting,value
CC(C)[C@H](S)C(=O)NC1(C(=O)N[C@@H](Cc2ccc(-c3ccccc3)cc2)C(=O)O)CCCC1,IC50,[1],16 nM
same,IC50,[2],139 nM
CC(C)[C@H](S)C(=O)N[C@@H](Cc1ccc(-c2ccccc2)cc1)C(=O)N[C@@H](Cc1ccc(O)cc1)C(=O)O,IC50,[2],62 nM
COc1ccc(C[C@H](NC(=O)C2(NC(=O)[C@@H](S)C(C)C)CCCC2)C(=O)O)cc1,IC50,[1],2.2 nM
same,IC50,[2],19 nM
CC(C)[C@H](S)C(=O)NC1(C(=O)N[C@@H](Cc2cccnc2)C(=O)O)CCCC1,IC50,[1],3.1 nM
same,IC50,[2],37 nM
CCOC(=O)[C@H](Cc1c[nH]c2ccccc12)NC(=O)C1(NC(=O)[C@@H](SC(C)=O)C(C)C)CCCC1,inhibition,[3],71%
same,inhibition,[4],64%
same,inhibition,[5],72%
same,inhibition,[6],83%
CC(C)[C@H](S)C(=O)NC1(C(=O)N[C@@H](Cc2ccc(O)cc2)C(=O)O)CCCCC1,IC50,[1],8.7 nM
same,IC50,[2],33 nM
same,inhibition,[7],22%
same,inhibition,[8],10%
"CC(C)CC(NP(=O)(O)OC1O[C@@H](C)[C@H](O)[C@@H](O)[C@H]1O)C(=O)N[C@@H](Cc1c[nH]c2ccccc12)C(=O)O (single isomer, unassigned) [PHOSPHORAMIDON]",IC50,[1],26 nM
O=C(O)CN1C(=O)[C@@H](N[C@@H](CCc2ccccc2)C(=O)O)CCc2ccccc21,inhibition,[9],74%
same,inhibition,[10],27%
same,inhibition,[11],100%
same,inhibition,[12],7%
O=C(O)[C@H](Cc1ccc(O)cc1)NC(=O)C1(NC(=O)C2(S)CCCC2)CCCC1,IC50,[1],5.2 nM
same,IC50,[2],17 nM
same,inhibition,[7],3%
C[C@H](CS)C(=O)N1CCC[C@H]1C(=O)O,inhibition,[13],13%
same,inhibition,[14],36%
same,inhibition,[15],78%
same,inhibition,[9],60%
same,inhibition,[16],100%
same,inhibition,[10],26%
same,inhibition,[11],96%
same,inhibition,[12],3%
CC(C)[C@H](S)C(=O)NC1(C(=O)N[C@@H](Cc2c[nH]c3ccc(O)cc23)C(=O)O)CCCC1,IC50,[1],2 nM
same,IC50,[2],13 nM
CC(C)[C@H](S)C(=O)NC1(C(=O)N[C@@H](Cc2ccc(O)cc2)C(=O)O)CC2CCC1C2 (stereo not given in full),IC50,[1],15 nM
same,IC50,[2],65 nM
